Assay results from ChEMBL document CHEMBL1629652, “Immobilization reduces the activity of surface-bound cationic antimicrobial peptides with no influence upon the activity spectrum” (Antimicrob Agents Chemother, 2009).
Values after ≈ are worked out from the molar mass of the structure shown. Where a SMILES comes first, the peptide text is derived from it.

Experiments:
[1] = system: Bacillus subtilis; assay: Antimicrobial activity against Bacillus subtilis DSM 347 after 17 hrs; assay type: functional; settings: DSM 347, 17 h
Summary of the method: (§1)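 Mid-log cells (OD600 0.4 to 0.5, grown in LB at 37°C, 180 rpm) in LB at 1.6 x 10^6 cells/ml. Soluble peptides were tested in microtiter wells at 100 to 0.05 µM (twofold dilutions). Resin-bound peptides were tested in tubes at 0.5 to 80 mg/ml resin with horizontal shaking. Incubation 37°C, 180 rpm; A600 read at 17 h; triplicate. Resin MICs were converted to mM using peptide loading per mg resin.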

[2] = system: Bacillus subtilis; assay: Bactericidal activity against Bacillus subtilis DSM 347 after 24 hrs; assay type: functional; settings: DSM 347, 24 h
Summary of the method: (§2)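 MBC: after the 17 h LB broth dilution growth assay (1.6 x 10^6 cells/ml, 37°C, shaking), 200 µl from wells at or above the MIC was spread on LB agar. Plates were incubated 24 h at 37°C and colonies counted. MBC is the lowest concentration giving no colonies. Triplicate.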

[3] = system: Escherichia coli; assay: Antimicrobial activity against Escherichia coli DH5[alpha] after 17 hrs; assay type: functional; summary of the method: as §1
[4] = system: Escherichia coli; assay: Bactericidal activity against Escherichia coli DH5[alpha] after 24 hrs; assay type: functional; summary of the method: as §2
[5] = Cytotoxicity against human RBC assessed as hemolytic activity after 30 mins by spectrophotometry; assay type: cell-based; settings: erythrocyte, 0.5 h
Summary of the method: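 Human RBCs were washed in 10 mM Tris, 150 mM NaCl, pH 7.4 and incubated at 2.5 x 10^8 cells/ml with peptide in 1 ml buffer for 30 min with gentle shaking. Samples were ice-cooled and centrifuged (2,000 x g, 4°C, 5 min); supernatant was diluted in 0.5% NH4OH and read at OD540. 0.5% NH4OH served as 100% lysis. EC25 was taken from dose-response curves.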

MIC [1]	MIC [3]	SMILES	MBC [2]	MBC [4]	EC25 [5]
0.8 µM (≈ 1.5 µg/mL)	1.6 µM (≈ 3 µg/mL)	CC(C)C[C@H](NC(=O)[C@H](C)NC(=O)[C@H](CCCCN)NC(=O)[C@H](CC(C)C)NC(=O)[C@H](C)NC(=O)[C@H](CC(C)C)NC(=O)[C@H](CCCCN)NC(=O)[C@H](CC(C)C)NC(=O)[C@H](C)NC(=O)[C@H](CC(C)C)NC(=O)[C@@H](N)CCCCN)C(=O)N[C@@H](CCCCN)C(=O)N[C@@H](C)C(=O)N[C@@H](C)C(=O)N[C@@H](CC(C)C)C(=O)N[C@@H](CCCCN)C(=O)N[C@@H](CC(C)C)C(=O)N[C@@H](C)C(N)=O	0.8 µM (≈ 1.5 µg/mL)	1.6 µM (≈ 3 µg/mL)	13.1 µM
0.8 µM (≈ 1.53 µg/mL)	12.5 µM (≈ 24 µg/mL)	CC(=O)N[C@@H](CCCCN)C(=O)N[C@@H](CC(C)C)C(=O)N[C@@H](C)C(=O)N[C@@H](CC(C)C)C(=O)N[C@@H](CCCCN)C(=O)N[C@@H](CC(C)C)C(=O)N[C@@H](C)C(=O)N[C@@H](CC(C)C)C(=O)N[C@@H](CCCCN)C(=O)N[C@@H](C)C(=O)N[C@@H](CC(C)C)C(=O)N[C@@H](CCCCN)C(=O)N[C@@H](C)C(=O)N[C@@H](C)C(=O)N[C@@H](CC(C)C)C(=O)N[C@@H](CCCCN)C(=O)N[C@@H](CC(C)C)C(=O)N[C@@H](C)C(N)=O	0.8 µM (≈ 1.53 µg/mL)	12.5 µM (≈ 24 µg/mL)	9.1 µM
1.6 µM (≈ 4.09 µg/mL)	3.1 µM (≈ 7.93 µg/mL)	CC[C@H](C)[C@H](NC(=O)CNC(C)=O)C(=O)NCC(=O)N[C@@H](CCCCN)C(=O)N[C@@H](Cc1ccccc1)C(=O)N[C@H](C(=O)N[C@@H](Cc1cnc[nH]1)C(=O)N[C@@H](C)C(=O)N[C@H](C(=O)N[C@@H](CCCCN)C(=O)N[C@@H](CCCCN)C(=O)N[C@@H](Cc1c[nH]c2ccccc12)C(=O)NCC(=O)N[C@@H](CCCCN)C(=O)N[C@H](C(=O)N[C@@H](Cc1ccccc1)C(=O)N[C@H](C(=O)NCC(=O)N[C@@H](CCC(=O)O)C(=O)N[C@H](C(=O)N[C@@H](C)C(=O)N[C@@H](CCCCN)C(=O)N[C@@H](CO)C(N)=O)[C@@H](C)CC)[C@@H](C)CC)[C@@H](C)O)C(C)C)[C@@H](C)CC (Ac-GIGKFIHAVKKWGKTFIGEIAKS-NH2)	1.6 µM (≈ 4.09 µg/mL)	3.1 µM (≈ 7.93 µg/mL)	> 400 µM
1.6 µM (≈ 4.02 µg/mL)	0.8 µM (≈ 2.01 µg/mL)	CC[C@H](C)[C@H](NC(=O)CN)C(=O)NCC(=O)N[C@@H](CCCCN)C(=O)N[C@@H](Cc1ccccc1)C(=O)N[C@H](C(=O)N[C@@H](Cc1cnc[nH]1)C(=O)N[C@@H](C)C(=O)N[C@H](C(=O)N[C@@H](CCCCN)C(=O)N[C@@H](CCCCN)C(=O)N[C@@H](Cc1c[nH]c2ccccc12)C(=O)NCC(=O)N[C@@H](CCCCN)C(=O)N[C@H](C(=O)N[C@@H](Cc1ccccc1)C(=O)N[C@H](C(=O)NCC(=O)N[C@@H](CCC(=O)O)C(=O)N[C@H](C(=O)N[C@@H](C)C(=O)N[C@@H](CCCCN)C(=O)N[C@@H](CO)C(N)=O)[C@@H](C)CC)[C@@H](C)CC)[C@@H](C)O)C(C)C)[C@@H](C)CC (H-GIGKFIHAVKKWGKTFIGEIAKS-NH2)	1.6 µM (≈ 4.02 µg/mL)	0.8 µM (≈ 2.01 µg/mL)	334 µM
